Measured values gathered from unrelated publications.
Protocols differ between the studies behind these lines.
Target: Delta-type opioid receptor (OPRD1, Homo sapiens, UniProt P41143)

c1ccc(C(NCCNC(c2ccccc2)c2ccccc2)c2ccccc2)cc1 — inhibition (ligand displacement; 10 µM): 81%
COCc1c(-c2cc3cc(C)cc(OC)c3s2)c2c(N)ncnn2c1CN1CCNC(=O)C1 — inhibition (ligand displacement, radioligand; 10 µM): 16%
Clc1ccc2c(C3CCN(CCc4c[nH]c5ccccc45)CC3)c[nH]c2c1 — inhibition (ligand displacement, radioligand; 10 µM): 35%
CC(C)N1CCC[C@H]1CNC(=O)c1cn(C2CCCC2)c(=O)c2c1c1ccccc1n2C — inhibition (ligand displacement, radioligand; 10 µM): 6%
Nc1ncc(-c2nc(N3CCOCC3)nc(N3CCOCC3)n2)c(C(F)F)n1 — remaining signal (cell-free assay, radioligand; 10 µM): 103%
CCN(CC)CCCC[C@H](NC(=O)[C@H](CC(C)C)NC(=O)[C@H](C)NC(=O)[C@H](Cc1ccccc1)NC(=O)c1ccc(C(C)(C)C)cc1)C(=O)N[C@@H](CO)C(=O)OC — remaining binding (ligand displacement, radioligand; 10 µM): 71.4%
Cc1cc(Nc2nccc(C)n2)cc(-c2cnc([C@@]3(O)CC[C@H](C(=O)O)C(C)(C)C3)s2)c1 — inhibition (ligand displacement; 10 µM): 12.8%
CC[C@@H]1CN2CC[C@@]3(O)C(=Nc4cccc(-c5ccccc5)c43)[C@@H]2C[C@@H]1/C(=C\OC)C(=O)OC — Emax (β-arrestin recruitment, agonist): > 100%
C[C@H](C(=O)N[C@H]1COc2ccccc2[C@@H]1S(C)(=O)=O)c1ccc(F)cc1 — inhibition (ligand displacement; 10 µM): 1%
O=C(c1ccc(F)cc1)N1CC(COc2ccc(Br)cc2)(C(=O)O)C1 — inhibition (cell-free assay; 10 µM): -5.22%
CC[C@@H]1CN2CC[C@@]3(O)C(=Nc4cccc(-c5ccoc5)c43)[C@@H]2C[C@@H]1/C(=C\OC)C(=O)OC — Emax (β-arrestin recruitment, agonist): > 100%
CC1(C)SSC(C)(C)[C@@H](NC(=O)[C@@H](N)Cc2ccc(O)cc2)C(=O)NCC(=O)N[C@@H](Cc2ccccc2)C(=O)N2CCN(CC2)C(=O)[C@H](Cc2ccccc2)NC(=O)CNC(=O)[C@@H]1NC(=O)[C@@H](N)Cc1ccc(O)cc1 — Emax (cAMP, agonist, luciferase; HEK293): 206%
